# Measurements reported in ChEMBL document CHEMBL1131421, “Tetrahydro-isoquinoline-based factor Xa inhibitors” (J Med Chem, 1998).
# pKi: −log10 of the molar value.
# Assays:
# [1] = target: T1, Prothrombin (Homo sapiens, UniProt P00734); assay: The inhibition constant against human thrombin
# [2] = target: Coagulation factor X (Homo sapiens, UniProt P00742); assay: The inhibition constant against human Coagulation factor X
# [3] = target: Plasminogen (Homo sapiens, UniProt P00747); assay: The inhibition constant against human plasmin
# [4] = target: Trypsin (Homo sapiens, UniProt P07477+P07478+P35030); assay: The inhibition constant against human trypsin; assay type: protein assay
# [5] = The Anti-coagulant activity was tested by measuring activated partial thromboplastin time (aPTT); assay type: functional
# Summary of the method: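 Human citrated plasma (blood 9:1 with 0.11 mol/L sodium citrate, spun 3000 rpm 10 min, RT, used within 8 h) plus aPTT reagent and compound in DMSO (DMSO-only control), 3 min at 37 °C in a coagulometer; clotting time recorded at 1000, 200, 100, 10, 1 μM in plasma. ED200 (aPTT-doubling concentration) from nonlinear fit of y = a + b·x^c; quadruplicate determinations.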
# [6] = target: T1, Prothrombin; assay: The Anti-coagulant activity was tested by measuring thrombin clotting time (TT); assay type: functional
# Summary of the method: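 Thrombin clotting time in human citrated plasma (blood 9:1 with 0.11 mol/L citrate, spun 3000 rpm 10 min, stored RT ≤8 h); plasma with compound in DMSO or DMSO control incubated 2 min at 37 °C in coagulometer. Clotting measured at 500, 100, 50, 5, 0.5 μM in plasma; doubling concentration (ED200) obtained by nonlinear regression of y = a + b·x^c.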
# Sequence of Plasminogen (P00747 97-580 limits assumed): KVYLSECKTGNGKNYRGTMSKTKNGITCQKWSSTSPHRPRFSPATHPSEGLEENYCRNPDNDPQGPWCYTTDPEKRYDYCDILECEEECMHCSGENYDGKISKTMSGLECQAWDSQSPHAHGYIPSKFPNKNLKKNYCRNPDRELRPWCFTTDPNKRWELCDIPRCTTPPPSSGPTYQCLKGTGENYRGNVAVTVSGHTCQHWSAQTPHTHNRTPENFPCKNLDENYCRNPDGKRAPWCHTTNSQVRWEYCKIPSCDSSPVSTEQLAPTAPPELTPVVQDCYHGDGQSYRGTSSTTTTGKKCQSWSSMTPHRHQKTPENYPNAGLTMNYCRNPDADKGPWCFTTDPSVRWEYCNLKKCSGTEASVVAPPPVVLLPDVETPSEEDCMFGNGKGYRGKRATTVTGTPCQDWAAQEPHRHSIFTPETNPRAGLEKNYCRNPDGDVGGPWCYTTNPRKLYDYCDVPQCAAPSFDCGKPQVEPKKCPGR
# Sequence of Plasminogen (P00747 581-810 limits assumed): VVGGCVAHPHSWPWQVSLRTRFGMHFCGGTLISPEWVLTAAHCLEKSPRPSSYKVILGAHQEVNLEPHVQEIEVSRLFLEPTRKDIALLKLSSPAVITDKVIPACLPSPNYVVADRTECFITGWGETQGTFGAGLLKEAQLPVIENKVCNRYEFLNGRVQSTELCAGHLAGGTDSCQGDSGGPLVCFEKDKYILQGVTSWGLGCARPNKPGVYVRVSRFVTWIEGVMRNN
# Sequence of Coagulation factor X (P00742 41-179 limits assumed): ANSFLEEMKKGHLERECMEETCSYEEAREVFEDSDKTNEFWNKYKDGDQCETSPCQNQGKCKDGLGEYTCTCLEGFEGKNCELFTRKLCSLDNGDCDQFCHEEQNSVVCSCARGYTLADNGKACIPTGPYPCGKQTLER
# Sequence of Coagulation factor X (P00742 235-488 limits assumed): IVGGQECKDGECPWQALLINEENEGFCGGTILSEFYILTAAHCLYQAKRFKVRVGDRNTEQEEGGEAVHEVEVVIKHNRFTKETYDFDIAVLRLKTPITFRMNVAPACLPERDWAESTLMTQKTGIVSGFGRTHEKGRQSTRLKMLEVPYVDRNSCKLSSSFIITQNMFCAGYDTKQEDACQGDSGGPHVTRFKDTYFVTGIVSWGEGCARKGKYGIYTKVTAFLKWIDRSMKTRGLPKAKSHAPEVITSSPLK
Compound,pKi [1],pKi [2],pKi [3],Ki [4],ED200 [5],ED200 [6]
CCOC(=O)C(Oc1ccc2c(c1)CN(C(=N)N)CC2)c1ccc(OC2CCN(C(=N)N)CC2)cc1 (stereo not drawn),5.10,7.55,4.60,0.2 µM,3 µM,54 µM
N=C(N)N1CCc2ccc(OC(C(=O)O)c3ccc(O[C@H]4CCN(C(=N)N)C4)cc3)cc2C1 (stereo partly drawn),< 4.00,6.70,,1 µM,40 µM,> 500 µM
CCOC(=O)C(Oc1ccc2c(c1)CN(C(=N)N)CC2)c1ccc(OC2CCN(C(=N)CC)CC2)cc1 (stereo not drawn),4.70,7.52,,0.08 µM,10 µM,70 µM
CCOC(=O)C(Oc1ccc2c(c1)CN(C(=N)N)CC2)c1ccc(O[C@H]2CCN(C(C)=N)C2)cc1 (stereo partly drawn),< 4.00,7.00,,2 µM,10 µM,100 µM
N=C(N)N1CCc2ccc(OC(C(=O)O)c3ccc(O[C@H]4CCNC4)cc3)cc2C1 (stereo partly drawn),< 4.00,6.00,5.00,10 µM,50 µM,> 500 µM
C=CCOC(=O)N1CC[C@H](Oc2ccc(C(Oc3ccc4c(c3)CN(C(=N)N)CC4)C(=O)OCC)cc2)C1 (stereo partly drawn),< 4.00,6.70,5.00,9 µM,200 µM,500 µM
CC(=N)N1CC[C@H](Oc2ccc([C@H](Cc3ccc4ccc(C(=N)N)cc4c3)C(=O)O)cc2)C1.Cl [DX-9065A HYDROCHLORIDE HYDRATE],,,4.96,2 µM,,
COc1ccc(C(=N)N2CCC(Oc3ccc(C(Oc4ccc5c(c4)CN(C(=N)N)CC5)C(=O)O)cc3)CC2)cc1 (stereo not drawn),< 4.00,7.59,,0.2 µM,7 µM,> 500 µM
C=CCN1CC[C@H](Oc2ccc(C(Oc3ccc4c(c3)CN(C(=N)N)CC4)C(=O)OCC)cc2)C1 (stereo partly drawn),< 4.00,6.00,4.30,10 µM,27 µM,240 µM
CCOC(=O)C(Oc1ccc2c(c1)CN(C(=N)N)CC2)c1ccc(OC2CCN(C(C)=N)CC2)cc1 (stereo not drawn),4.82,7.52,4.60,0.4 µM,3 µM,53 µM
CCOC(=O)C(Oc1ccc2c(c1)CN(C(=N)N)CC2)c1ccc(OC2CCN(C(=N)c3ccc(OC)cc3)CC2)cc1 (stereo not drawn),5.30,7.68,,0.2 µM,6 µM,32 µM
C=CCOC(=O)N1CCC(Oc2ccc(C(Oc3ccc4c(c3)CN(C(=N)N)CC4)C(=O)OCC)cc2)CC1 (stereo not drawn),5.40,5.52,4.85,,260 µM,> 500 µM
CC(=O)N1CCC(Oc2ccc(C(Oc3ccc4c(c3)CN(C(=N)N)CC4)C(=O)O)cc2)CC1 (stereo not drawn),< 4.00,6.40,,5 µM,150 µM,> 500 µM
CC(=N)N1CC[C@H](Oc2ccc(C(Oc3ccc4c(c3)CN(C(=N)N)CC4)C(=O)O)cc2)C1 (stereo partly drawn),< 4.00,7.10,,10 µM,30 µM,> 500 µM
CCOC(=O)C(Oc1ccc2c(c1)CN(C(=N)N)CC2)c1ccc(OC2CCOCC2)cc1 (stereo not drawn),5.10,5.70,4.59,3 µM,250 µM,500 µM
N=C(N)N1CCc2ccc(OC(C(=O)O)c3ccc(OC4CCOCC4)cc3)cc2C1 (stereo not drawn),< 4.00,5.52,4.60,12 µM,> 500 µM,> 500 µM
CCOC(=O)C(Oc1ccc2c(c1)CN(C(=N)N)CC2)c1ccc(OC2CCNCC2)cc1 (stereo not drawn),4.80,5.70,4.60,3 µM,26 µM,71 µM
CCOC(=O)C(Oc1ccc2c(c1)CN(C(=N)N)CC2)c1ccc(O[C@H]2CCNC2)cc1 (stereo partly drawn),< 4.00,6.40,4.40,6 µM,26 µM,140 µM
CCOC(=O)C(Oc1ccc2c(c1)CN(C(=N)N)CC2)c1ccc(OC2CCN(C(C)=O)CC2)cc1 (stereo not drawn),< 4.00,5.52,5.00,10 µM,100 µM,200 µM
N=C(N)N1CCC(Oc2ccc(C(Oc3ccc4c(c3)CN(C(=N)N)CC4)C(=O)O)cc2)CC1 (stereo not drawn),< 4.00,7.36,4.36,0.2 µM,9 µM,> 500 µM
CC1(C)CC(=O)C=C(N2CC[C@H](Oc3ccc(C(Oc4ccc5c(c4)CN(C(=N)N)CC5)C(=O)O)cc3)C2)C1 (stereo partly drawn),< 4.00,6.70,4.30,10 µM,200 µM,> 500 µM
CCOC(=O)C(Oc1ccc2c(c1)CN(C(=N)N)CC2)c1ccc(O[C@H]2CCN(C(=N)N)C2)cc1 (stereo partly drawn),4.89,6.70,4.35,2 µM,10 µM,300 µM
CC(=N)N1CCC(Oc2ccc(C(Oc3ccc4c(c3)CN(C(=N)N)CC4)C(=O)O)cc2)CC1 (stereo not drawn),< 4.00,7.26,4.28,2 µM,11 µM,> 500 µM
CCOC(=O)C(Oc1ccc2c(c1)CN(C(=N)N)CC2)c1ccc(O[C@H]2CCN(C3=CC(=O)CC(C)(C)C3)C2)cc1 (stereo partly drawn),< 4.00,6.70,4.30,10 µM,24 µM,90 µM
N=C(N)N1CCc2ccc(OC(C(=O)O)c3ccc(OC4CCNCC4)cc3)cc2C1 (stereo not drawn),< 4.00,5.70,4.60,6 µM,190 µM,> 500 µM
